Experimental data taken from ChEMBL document CHEMBL1137257, “Synthesis and evaluation of thiazepines as interleukin-1beta converting enzyme (ICE) inhibitors” (Bioorg Med Chem Lett, 2006).

Columns and labels:
Caspase-3 = biological target: T1, Caspase-3 (Homo sapiens, UniProt P42574); assay: Inhibition of Caspase 3
T1 sequence (P42574 whole entry): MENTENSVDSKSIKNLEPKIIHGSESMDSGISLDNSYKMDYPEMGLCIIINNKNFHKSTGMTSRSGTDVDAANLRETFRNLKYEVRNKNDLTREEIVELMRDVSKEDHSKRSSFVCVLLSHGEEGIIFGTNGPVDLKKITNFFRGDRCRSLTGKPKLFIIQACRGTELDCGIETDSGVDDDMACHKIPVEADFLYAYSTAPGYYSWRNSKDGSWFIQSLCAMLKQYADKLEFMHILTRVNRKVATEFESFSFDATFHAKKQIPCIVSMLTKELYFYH
How it was run: (§1)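 Isolated enzymes (ICE, caspase-3, caspase-8) were assayed with fluorogenic substrates following the supplier's kit protocol. Cleavage was followed for 30 min at 37 °C by fluorescence (excitation 390 nm, emission 460 nm). IC50 was calculated as [I]/((Vo/Vi) − 1) from the initial velocities with (Vi) and without (Vo) inhibitor.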

Caspase-1 = biological target: T2, Caspase-1 (Homo sapiens, UniProt P29466); assay: Inhibition of ICE; how it was run: as §1
T2 sequence (P29466 whole entry): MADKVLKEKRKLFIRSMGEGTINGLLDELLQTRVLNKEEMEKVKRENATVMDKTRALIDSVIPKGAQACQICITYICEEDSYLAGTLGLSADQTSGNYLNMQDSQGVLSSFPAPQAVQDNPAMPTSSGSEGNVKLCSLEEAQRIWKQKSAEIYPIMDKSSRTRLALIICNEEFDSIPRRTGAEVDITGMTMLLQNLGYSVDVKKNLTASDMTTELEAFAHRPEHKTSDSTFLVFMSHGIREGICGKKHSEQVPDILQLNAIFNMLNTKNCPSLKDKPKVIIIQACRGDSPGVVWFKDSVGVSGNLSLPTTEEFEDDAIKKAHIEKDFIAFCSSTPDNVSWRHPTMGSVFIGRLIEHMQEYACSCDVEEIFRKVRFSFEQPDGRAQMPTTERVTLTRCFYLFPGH

Homo sapiens = species: Homo sapiens; assay: Selectivity for ICE over Caspase 8
Caspase-8 = Caspase-8 (Homo sapiens, UniProt Q14790); assay: Inhibition of Caspase 8; how it was run: as §1
Sequence of Caspase-8 (Q14790 217-374 limits assumed): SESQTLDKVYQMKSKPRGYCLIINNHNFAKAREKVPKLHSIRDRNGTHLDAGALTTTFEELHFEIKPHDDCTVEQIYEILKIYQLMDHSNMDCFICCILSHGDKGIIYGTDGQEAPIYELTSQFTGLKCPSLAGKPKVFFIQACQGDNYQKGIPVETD
Sequence of Caspase-8 (Q14790 385-479 limits assumed): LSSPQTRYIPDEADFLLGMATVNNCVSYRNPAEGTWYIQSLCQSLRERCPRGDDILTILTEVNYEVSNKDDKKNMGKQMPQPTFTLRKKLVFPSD

THP-1 = assay: Inhibition of LPS-induced ILbeta1 release in human THP1 cells; assay type: functional, cell-based
How it was run: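 Human monocytic THP-1 cells (2 × 10⁶/ml, RPMI 1640) were preincubated 15 min with or without compound added as DMSO solutions, with test concentrations starting at 1 nM. Cells were then stimulated with LPS for 4 h and centrifuged. Inhibition of IL-1β production was measured.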

| SMILES | IC50 (Caspase-3) | IC50 (Caspase-1) | Selectivity ratio (Homo sapiens) | IC50 (Caspase-8) | IC50 (THP-1) |
| --- | --- | --- | --- | --- | --- |
| O=C(CN1CCSC[C@H](NC(=O)c2nccc3ccccc23)C1=O)N[C@H]1CC(=O)OC1O (some centres undefined) | > 10000 nM | 70 nM | > 100 | 7000 nM | 730 nM |
| O=C(CN1CCSC[C@H](NC(=O)c2cc3ccccc3s2)C1=O)N[C@H]1CC(=O)OC1O (some centres undefined) | > 10000 nM | 80 nM | > 100 | 9500 nM | 640 nM |
| O=C(CN1CCSC[C@H](NC(=O)c2cccc(C(F)(F)F)c2)C1=O)N[C@H]1CC(=O)OC1O (some centres undefined) | > 10000 nM | 150 nM | > 100 | > 10000 nM | 1000 nM |
| O=C(CN1CCSC[C@H](NC(=O)c2ccc3ccccc3c2)C1=O)N[C@H]1CC(=O)OC1O (some centres undefined) | > 10000 nM | 30 nM | > 100 | 9400 nM | 480 nM |
| O=C(CN1CCS(=O)(=O)C[C@H](NC(=O)c2nccc3ccccc23)C1=O)N[C@H]1CC(=O)OC1O (some centres undefined) | > 10000 nM | 130 nM | > 100 | 5000 nM | 1400 nM |
| CCO[C@@H]1OC(=O)C[C@@H]1NC(=O)[C@@H]1CCCN2C(=O)CC[C@H](NC(=O)c3nccc4ccccc34)C(=O)N12 [PRALNACASAN] | 1300 nM |  |  |  | 190 nM |
| O=C(CN1CCS(=O)(=O)C[C@H](NC(=O)c2cccc(C(F)(F)F)c2)C1=O)N[C@H]1CC(=O)OC1O (some centres undefined) |  |  | > 100 |  | 3400 nM |

The remaining lines, values ahead:

| IC50 (Caspase-3) | IC50 (Caspase-1) | Selectivity ratio (Homo sapiens) | IC50 (Caspase-8) | IC50 (THP-1) | SMILES |
| --- | --- | --- | --- | --- | --- |
| > 10000 nM | 320 nM | > 100 | 8500 nM | 1700 nM | O=C(CN1CCS(=O)(=O)C[C@H](NC(=O)c2cc3ccccc3s2)C1=O)N[C@H]1CC(=O)OC1O (some centres undefined) |
| > 10000 nM | 2300 nM | > 100 | > 10000 nM | 3200 nM | O=C(CN1CCS(=O)(=O)C[C@H](NC(=O)c2ccccc2)C1=O)N[C@H]1CC(=O)OC1O (some centres undefined) |
| > 10000 nM | 350 nM | > 100 | 5200 nM | 1700 nM | O=C(CN1CCSC[C@H](NC(=O)c2ccccc2)C1=O)N[C@H]1CC(=O)OC1O (some centres undefined) |
| > 10000 nM | 150 nM | > 100 | > 10000 nM | 1100 nM | O=C(CN1CCS(=O)(=O)C[C@H](NC(=O)c2ccc3ccccc3c2)C1=O)N[C@H]1CC(=O)OC1O (some centres undefined) |
